Data published in ChEMBL document CHEMBL1129512, “Studies on the mechanism of phosphatidylinositol 3-kinase inhibition by wortmannin and related analogs” (J Med Chem, 1996).
“And” between values parts separate entries of the source, which are not always exact repeats. Equal entries are not always repeated.

Experiments:
[1] = tested on: Mus musculus; test: In vivo inhibition of tumor growth in C3H Mammary model was evaluated at dose 2.0 mg/kg peroral administration; format: functional; conditions: route oral
How it was run: (§1)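 Murine C3H mammary tumour fragments were implanted subcutaneously by trochar in the axillary region, in groups of 10 randomized mice. Oral dosing started 1 day after implant, daily ×10, as a suspension in 2.5% emulphor EL-620 in 0.9% NaCl (water for one analog). Tumour weight, calculated as length×width²×0.5 from calipers, was measured the day after the last dose. Percent inhibition was calculated versus controls. Groups with >25% lethality were scored toxic.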

[2] = tested on: Mus musculus; test: In vivo inhibition of tumor growth in C3H Mammary model was evaluated at dose 4.0 mg/kg peroral administration; format: functional; conditions: route oral; how it was run: as §1
[3] = In vitro inhibitory activity against Phosphatidylinositol 3-Kinase
How it was run: (§2)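 Purified PI 3-kinase from bovine brain was used as the enzyme source. Results are reported as IC50 values.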

[4] = tested on: Mus musculus; test: In vivo inhibition of tumor growth in C3H Mammary model was evaluated at dose 10 mg/kg peroral administration; format: functional; conditions: route oral; how it was run: as §1
[5] = tested on: Mus musculus; test: In vivo inhibition of tumor growth in C3H Mammary model was evaluated at dose 5.0 mg/kg peroral administration; range is 60-79%; format: functional; conditions: route oral; how it was run: as §1
[6] = Inhibition of Phosphatidylinositol 3-Kinase; how it was run: as §2
[7] = tested on: Mus musculus; test: IIn vivo inhibition of tumor growth in B-16 melanoma model was evaluated by inhibition of tumor growth at dose 0.75 mg/kg peroral administration; format: functional; conditions: B16, route oral
How it was run: (§3)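 Murine tumours were serially passaged as tumour fragments, implanted s.c. by trochar in the axillary region. Daily oral dosing began 1 day after implant, as a suspension in 2.5% emulphor EL-620 in 0.9% NaCl. There were 10 randomized mice per group. Tumours were measured by caliper the day after the last dose, with weight = length × width² × 0.5. Inhibition was 100 × (1 − mean treated/mean control weight). A group was toxic if lethality was >25%.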

[8] = tested on: Mus musculus; test: In vivo inhibition of tumor growth B-16 melanoma model was evaluated at dose 1.50 mg/kg peroral administration; format: functional; conditions: B16, route oral; how it was run: as §3
[9] = tested on: Mus musculus; test: In vivo inhibition of tumor growth in 6C3HED lymphosarcomal was evaluated at dose 0.75 mg/kg peroral administration; format: functional; conditions: route oral; how it was run: as §3
[10] = tested on: Mus musculus; test: In vivo inhibition of tumor growth in 6C3HED lymphosarcomal was evaluated at dose 1.50 mg/kg peroral administration; format: functional; conditions: route oral; how it was run: as §3
[11] = tested on: Mus musculus; test: In vivo inhibition of tumor growth in C-26 colon model was evaluated dose 0.75 mg/kg peroral administration; format: functional; conditions: route oral; how it was run: as §3
[12] = tested on: Mus musculus; test: In vivo inhibition of tumor growth in C-26 colon model was evaluated dose 1.50 mg/kg peroral administration; format: functional; conditions: route oral; how it was run: as §3
[13] = tested on: Mus musculus; test: In vivo inhibition of tumor growth in C3H Mammary model was evaluated at dose 2.50 mg/kg peroral administration; format: functional; conditions: route oral; how it was run: as §3
[14] = tested on: Mus musculus; test: In vivo inhibition of tumor growth in Lewis lung model was evaluated at dose 0.75 mg/kg peroral administration; format: functional; conditions: route oral; how it was run: as §3
[15] = tested on: Mus musculus; test: In vivo inhibition of tumor growth in Lewis lung model was evaluated at dose 1.50 mg/kg peroral administration; format: functional; conditions: route oral; how it was run: as §3
[16] = tested on: Mus musculus; test: In vivo inhibition of tumor growth in M-5076 ovarian model was evaluated at dose 0.75 mg/kg peroral administration; format: functional; conditions: M5076, route oral
How it was run: (§4)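 For the murine M-5076 ovarian tumour, fragments were implanted s.c. by trochar in the axilla. Daily oral dosing began 5 days after implant, as a suspension in 2.5% emulphor EL-620/0.9% NaCl. There were 10 randomized mice per group.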

[17] = tested on: Mus musculus; test: In vivo inhibition of tumor growth in M-5076 ovarian model was evaluated at dose 1.50 mg/kg peroral administration; format: functional; conditions: M5076, route oral; how it was run: as §4
[18] = tested on: Mus musculus; test: In vivo inhibition of tumor growth in X-5563 plasma cell myeloma model was evaluated at dose 1.25 mg/kg peroral administration; format: functional; conditions: route oral
[19] = tested on: Homo sapiens; test: In vivo inhibition of tumor growth in PANC-1 pancreatic model was evaluated at dose 0.75 mg/kg peroral administration; format: functional; conditions: route oral
How it was run: (§5)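 Human xenograft fragments were implanted s.c. via trochar in the axillary region of mice. Daily oral dosing began 7 days after implant, as a suspension in 2.5% emulphor EL-620 in 0.9% NaCl. There were 10 randomized mice per group. Tumours were measured by caliper 5 days after the last dose, with weight = length × width² × 0.5. Inhibition was 100 × (1 − treated/control mean weight), and toxic meant lethality >25%.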

[20] = tested on: Homo sapiens; test: In vivo inhibition of tumor growth in VRC5 colon model was evaluated at dose 0.75 mg/kg peroral administration; format: functional; conditions: route oral
[21] = tested on: Homo sapiens; test: In vivo inhibition of tumor growth in VRC5 colon model was evaluated at dose 1.50 mg/kg peroral administration; format: functional; conditions: route oral
[22] = tested on: Homo sapiens; test: In vivo toxicity against PI 3-Kinase in GC3 colon model was evaluated by inhibition of tumor growth at dose 0.75 mg/kg peroral administration; format: functional; conditions: route oral; how it was run: as §5
[23] = tested on: Homo sapiens; test: In vivo inhibition of tumor growth IGROV1 ovarian model was evaluated at dose 0.75 mg/kg peroral administration; format: functional; conditions: IGROV-1, route oral
How it was run: (§6)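 HC1 colon and IGROV1 ovarian xenografts were implanted s.c. as fragments by axillary trochar. Daily oral dosing started 14 days after implant, as a suspension in 2.5% emulphor EL-620/0.9% NaCl. Groups were 10 randomized mice.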

[24] = tested on: Homo sapiens; test: In vivo inhibition of tumor growth MX-1 mammary model was evaluated at dose 1.50 mg/kg peroral administration; format: functional; conditions: route oral
[25] = tested on: Homo sapiens; test: In vivo inhibition of tumor growth PANC-1 pancreatic model was evaluated at dose 1.50 mg/kg peroral administration; format: functional; conditions: route oral; how it was run: as §5
[26] = tested on: Homo sapiens; test: In vivo inhibition of tumor growth in BXPC-3 pancreatic model was evaluated at dose 0.75 mg/kg peroral administration; range is 60-79%; format: functional; conditions: route oral; how it was run: as §5
[27] = tested on: Homo sapiens; test: In vivo inhibition of tumor growth in BXPC-3 pancreatic model was evaluated at dose 1.50 mg/kg peroral administration; format: functional; conditions: route oral; how it was run: as §5
[28] = tested on: Homo sapiens; test: In vivo inhibition of tumor growth in CX-1 colon model was evaluated at dose 0.75 mg/kg peroral administration; format: functional; conditions: route oral; how it was run: as §5
[29] = tested on: Homo sapiens; test: In vivo inhibition of tumor growth in CX-1 colon model was evaluated at dose 1.50 mg/kg peroral administration; format: functional; conditions: route oral; how it was run: as §5
[30] = tested on: Homo sapiens; test: In vivo inhibition of tumor growth in GC3 colon model was evaluated at dose 0.38 mg/kg peroral administration; format: functional; conditions: route oral; how it was run: as §5
[31] = tested on: Homo sapiens; test: In vivo inhibition of tumor growth in HC1 colon model was evaluated at dose 0.75 mg/kg peroral administration; format: functional; conditions: route oral; how it was run: as §6
[32] = tested on: Homo sapiens; test: In vivo inhibition of tumor growth in HC1 colon model was evaluated at dose 1.50 mg/kg peroral administration; format: functional; conditions: route oral; how it was run: as §6
[33] = tested on: Homo sapiens; test: In vivo inhibition of tumor growth in LX-1 lung model was evaluated at dose 0.38 mg/kg peroral administration; format: functional; conditions: route oral; how it was run: as §5
[34] = tested on: Homo sapiens; test: In vivo inhibition of tumor growth in LX-1 lung model was evaluated at dose 0.75 mg/kg peroral administration; format: functional; conditions: route oral; how it was run: as §5
[35] = tested on: Homo sapiens; test: In vivo inhibition of tumor growth in MX-1 mammary model was evaluated at dose 0.75 mg/kg peroral administration; format: functional; conditions: route oral
[36] = tested on: Homo sapiens; test: In vivo inhibition of tumor growth in PACA-2 pancreatic model was evaluated at dose 0.75 mg/kg peroral administration; format: functional; conditions: route oral; how it was run: as §5
[37] = tested on: Homo sapiens; test: In vivo inhibition of tumor growth in PACA-2 pancreatic model was evaluated at dose 1.50 mg/kg peroral administration; format: functional; conditions: route oral; how it was run: as §5
[38] = tested on: Homo sapiens; test: In vivo inhibition of tumor growth in IGROV1 ovarian model was evaluated at dose 1.50 mg/kg peroral administration; format: functional; conditions: IGROV-1, route oral; how it was run: as §6
[39] = tested on: Mus musculus; test: In vivo inhibition of tumor growth in C3H Mammary model was evaluated at dose 1.25 mg/kg peroral administration; range is 60-79%; format: functional; conditions: route oral; how it was run: as §3
[40] = tested on: Mus musculus; test: In vivo inhibition of tumor growth in C3H Mammary model was evaluated at dose 0.50 mg/kg peroral administration; format: functional; conditions: route oral; how it was run: as §3
[41] = tested on: Mus musculus; test: In vivo inhibition of tumor growth in C3H Mammary model was evaluated at dose 1.0 mg/kg peroral administration; format: functional; conditions: route oral; how it was run: as §3

COC[C@H]1OC(=O)c2coc3c2[C@@]1(C)C1=C(C3=O)[C@@H]2CCC(=O)[C@@]2(C)CC1
inhibition in vivo at 2 mg/kg [1]: < 60% | inhibition in vivo at 4 mg/kg [2]: > 25% | IC50 [3]: 17 nM

CCN(/C=C1\C(=O)O[C@H](COC)[C@@]2(C)C1=C(O)C(=O)C1=C2[C@H](OC(C)=O)C[C@]2(C)C(=O)CC[C@@H]12)CC
inhibition in vivo at 10 mg/kg [4]: > 25% | inhibition in vivo at 5 mg/kg [5]: 79% | IC50 [6]: 80 nM

COC[C@H]1OC(=O)c2coc3c2[C@@]1(C)C1=C(C3=O)[C@@H]2CCC(=O)[C@@]2(C)C[C@H]1OC(C)=O [WORTMANNIN]
inhibition in vivo at 0.75 mg/kg [7]: < 60% | inhibition in vivo at 1.5 mg/kg [8]: > 25% | inhibition in vivo at 0.75 mg/kg [9]: < 60% | inhibition in vivo at 1.5 mg/kg [10]: > 25% | inhibition in vivo at 0.75 mg/kg [11]: < 60% | inhibition in vivo at 1.5 mg/kg [12]: > 25% | inhibition in vivo at 2.5 mg/kg [13]: > 25% | inhibition in vivo at 0.75 mg/kg [14]: < 60% | inhibition in vivo at 1.5 mg/kg [15]: > 25% | inhibition in vivo at 0.75 mg/kg [16]: < 60% | inhibition in vivo at 1.5 mg/kg [17]: > 25% | Inhibition [18]: <60% and >25% | IC50 [3]: 4.2 nM | inhibition in vivo at 0.75 mg/kg [19]: < 60% | inhibition in vivo at 0.75 mg/kg [20]: < 60% | inhibition in vivo at 1.5 mg/kg [21]: > 25% | inhibition in vivo at 0.75 mg/kg [22]: > 25% | inhibition in vivo at 0.75 mg/kg [23]: < 60% | inhibition in vivo at 1.5 mg/kg [24]: > 25% | inhibition in vivo at 1.5 mg/kg [25]: > 25% | inhibition in vivo at 0.75 mg/kg [26]: 79% | inhibition in vivo at 1.5 mg/kg [27]: > 25% | inhibition in vivo at 0.75 mg/kg [28]: < 60% | inhibition in vivo at 1.5 mg/kg [29]: > 25% | inhibition in vivo at 0.38 mg/kg [30]: > 25% | inhibition in vivo at 0.75 mg/kg [31]: < 60% | inhibition in vivo at 1.5 mg/kg [32]: > 25% | inhibition in vivo at 0.38 mg/kg [33]: < 60% | inhibition in vivo at 0.75 mg/kg [34]: > 25% | inhibition in vivo at 0.75 mg/kg [35]: < 60% | inhibition in vivo at 0.75 mg/kg [36]: < 60% | inhibition in vivo at 1.5 mg/kg [37]: > 25% | inhibition in vivo at 1.5 mg/kg [38]: > 25% | inhibition in vivo at 1.25 mg/kg [39]: 79%

COC[C@H]1OC(=O)c2coc3c2[C@@]1(C)C1=C(C3=O)[C@@H]2CC[C@H](O)[C@@]2(C)C[C@H]1OC(C)=O
inhibition in vivo at 0.5 mg/kg [40]: < 60% | inhibition in vivo at 1 mg/kg [41]: > 25% | IC50 [3]: 0.5 nM

COC[C@H]1OC(O)=C(C=N)C2=C(O)C(=O)C3=C([C@H](OC(C)=O)C[C@]4(C)C(=O)CC[C@@H]34)[C@]21C
IC50 [3]: > 500 nM

COC[C@H]1OC(=O)c2coc3c2[C@@]1(C)C1=C(C3=O)[C@@H]2C[C@@H](OC(C)=O)C(=O)[C@@]2(C)C[C@H]1OC(C)=O
IC50 [3]: 309 nM

COC[C@H]1OC(=O)c2coc3c2[C@@]1(C)C1=C(C3=O)[C@@H]2CC=C(OC(C)=O)[C@@]2(C)C[C@H]1OC(C)=O
IC50 [3]: 59 nM

CCCCS/C=C1\C(=O)O[C@H](COC)[C@@]2(C)C1=C(O)C(=O)C1=C2[C@H](OC(C)=O)C[C@]2(C)C(=O)CC[C@@H]12
IC50 [3]: 52 nM

CCC/N=C\C1=C(O)O[C@H](COC)[C@@]2(C)C1=C(O)C(=O)C1=C2[C@H](OC(C)=O)C[C@]2(C)C(=O)CC[C@@H]12
IC50 [3]: > 500 nM
